# According to ChEMBL document CHEMBL4765239, “Discovery of a Novel Highly Selective Histamine H4 Receptor Antagonist for the Treatment of Atopic Dermatitis” (J Med Chem, 2018):
# The source made the active and inactive calls. No cut-off for these calls is given here.
# Key:
# [1] = target: Histamine H4 receptor (Homo sapiens, UniProt Q9H3N8); test: Displacement of [3H]-histamine from recombinant human histamine H4 receptor expressed in CHO-K1 cell membranes measured after 30 mins by microbeta scintillation counting method; parameters: species or system Cell membrane
# Chain of Histamine H4 receptor (Q9H3N8 whole entry): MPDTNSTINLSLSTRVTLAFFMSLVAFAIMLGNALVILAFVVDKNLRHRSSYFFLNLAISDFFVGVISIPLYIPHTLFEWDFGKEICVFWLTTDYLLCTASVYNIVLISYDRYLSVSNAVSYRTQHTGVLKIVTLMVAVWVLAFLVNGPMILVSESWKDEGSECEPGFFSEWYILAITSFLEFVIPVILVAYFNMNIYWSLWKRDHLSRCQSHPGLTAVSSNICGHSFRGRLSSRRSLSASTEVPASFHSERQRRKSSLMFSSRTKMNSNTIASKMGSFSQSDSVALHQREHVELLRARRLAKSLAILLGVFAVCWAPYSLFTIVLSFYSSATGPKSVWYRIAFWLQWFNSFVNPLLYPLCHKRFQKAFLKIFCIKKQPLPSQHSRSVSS
# [2] = test system: Mus musculus; test: Antiinflammatory activity in oxazolone-induced Balb/c mouse model of atopic dermatitis assessed as reduction of ear thickness at 50 mg/kg, po BID administered 30 mins prior to oxazolone challenge for 3 weeks and measured on day 27; assay type: functional, organism-based
# In short: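 Female BALB/c mice (n=8), abdomen shaved. Sensitized on day 0 with topical 1% oxazolone (50 µL) in acetone/corn oil 4:1. From day 7, right ear challenged with 0.2% oxazolone (25 µL) 3 times weekly; left ear got vehicle. Oral dosing twice daily, 30 min before challenge, for 3 weeks. Scratching counted for 1 h after challenge on day 25. Ear thickness measured; ear fixed in 4% paraformaldehyde, 3 µm paraffin sections stained with H&E for epidermal thickness. Mean ± S.E.M., t-test.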
# [3] = test system: Mus musculus; test: Anti-pruritus activity in ICR mouse with C48/80-induced itching assessed as reduction of scratching bouts at 50 mg/kg, po administered 30 mins prior to […] and measured upto 20 mins; assay type: functional, organism-based; conditions: time 50.0 min
# In short: (§1)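 Female ICR mice (n=8-10 per group), back skin clipped 24 h before. Oral dose in 20% hydroxypropyl-β-cyclodextrin given 30 min before intradermal pruritogen in saline: histamine 300 nmol, substance P 100 nmol or C48/80 100 µg. Scratching bouts counted from video for 20 min after injection. Mean ± S.E.M., Student's t-test.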
# [4] = test system: Mus musculus; test: Anti-pruritus activity in ICR mouse with substance P-induced itching assessed as reduction of scratching bouts at 50 mg/kg, po administered 30 mins prior to […] and measured upto 20 mins; assay type: functional, organism-based; conditions: time 50.0 min; in short: as §1
# [5] = test system: Mus musculus; test: Anti-pruritus activity in ICR mouse with histamine-induced itching assessed as reduction of scratching bouts administered orally 30 mins prior to histamine challenge and measured upto 20 mins; assay type: functional, organism-based; conditions: dose 2-50 mg/kg, time 50.0 min
# [6] = target: T1, 5-hydroxytryptamine receptor 3A (Homo sapiens) (UniProt P46098); test: Displacement of [3H]BRL 43694 from human recombinant 5-HT3 receptor at 10 uM after 120 mins by scintillation counting analysis relative to control
# T1 sequence (whole entry): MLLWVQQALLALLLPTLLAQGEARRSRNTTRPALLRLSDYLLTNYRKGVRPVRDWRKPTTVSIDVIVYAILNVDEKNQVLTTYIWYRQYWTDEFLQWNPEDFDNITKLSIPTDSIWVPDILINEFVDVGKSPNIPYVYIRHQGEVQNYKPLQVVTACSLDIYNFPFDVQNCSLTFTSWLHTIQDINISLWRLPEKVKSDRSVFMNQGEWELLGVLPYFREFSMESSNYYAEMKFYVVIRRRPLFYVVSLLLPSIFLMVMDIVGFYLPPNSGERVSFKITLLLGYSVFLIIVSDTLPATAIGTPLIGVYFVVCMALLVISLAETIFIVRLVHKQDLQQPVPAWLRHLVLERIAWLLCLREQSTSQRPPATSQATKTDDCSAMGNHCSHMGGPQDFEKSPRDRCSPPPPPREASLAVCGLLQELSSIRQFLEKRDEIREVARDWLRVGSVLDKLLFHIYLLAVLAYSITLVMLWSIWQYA
# [7] = target: Histamine H2 receptor (Homo sapiens) (UniProt P25021); test: Displacement of [125I]-aminopotentidine from recombinant human histamine H2 receptor after 120 mins by radiometric scintillation counting analysis
# Chain of Histamine H2 receptor (Homo sapiens) (P25021 whole entry): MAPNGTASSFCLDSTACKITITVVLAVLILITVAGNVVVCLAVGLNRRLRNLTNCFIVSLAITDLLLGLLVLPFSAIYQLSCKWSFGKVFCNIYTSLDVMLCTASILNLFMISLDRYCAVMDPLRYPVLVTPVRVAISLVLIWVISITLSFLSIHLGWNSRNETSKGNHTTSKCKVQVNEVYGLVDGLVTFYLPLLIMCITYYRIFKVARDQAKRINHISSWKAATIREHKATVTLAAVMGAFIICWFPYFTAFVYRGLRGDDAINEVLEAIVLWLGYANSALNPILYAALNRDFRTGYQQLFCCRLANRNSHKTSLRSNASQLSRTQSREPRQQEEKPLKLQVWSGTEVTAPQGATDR
# [8] = target: T2, Histamine H4 receptor (Mus musculus) (UniProt Q91ZY2); test: Agonist activity at recombinant mouse histamine H4 receptor expressed in CHO-K1 cells assessed as stimulation of [35S]-GTPgammaS binding by scintillation proximity assay; assay type: functional, cell membranes; conditions: Cell membrane
# T2 sequence (whole entry): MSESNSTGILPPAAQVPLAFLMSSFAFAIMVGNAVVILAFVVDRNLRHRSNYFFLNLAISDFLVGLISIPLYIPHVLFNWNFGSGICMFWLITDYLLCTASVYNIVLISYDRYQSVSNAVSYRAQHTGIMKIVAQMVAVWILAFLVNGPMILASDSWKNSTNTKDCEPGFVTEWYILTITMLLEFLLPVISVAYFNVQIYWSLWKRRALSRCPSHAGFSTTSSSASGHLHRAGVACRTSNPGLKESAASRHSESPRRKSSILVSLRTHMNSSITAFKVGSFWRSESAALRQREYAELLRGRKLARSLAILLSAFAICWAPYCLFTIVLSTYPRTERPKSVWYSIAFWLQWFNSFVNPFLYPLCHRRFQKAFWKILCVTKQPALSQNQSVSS
# In short: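 GTPγ35S binding on recombinant mouse H4R, run by an outside contractor. R-α-methylhistamine served as reference agonist and thioperamide as reference antagonist.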
# [9] = Tmax in ICR mouse at 50 mg/kg, po measured upto 24 hrs by LC-MS/MS analysis; assay type: ADME, organism-based; conditions: in vivo
# In short: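 Female ICR mice, n=3 per group, given test compound orally. Blood sampled at 0.5, 1, 2, 4, 7 and 24 h post dose; plasma levels quantified by LC-MS/MS. Parameters from non-compartmental analysis.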
# [10] = test system: Mus musculus; test: Anti-pruritus activity in ICR mouse with histamine-induced itching assessed as reduction of scratching bouts at 10 mg/kg, po administered 30 mins prior to histamine challenge and measured upto 20 mins; assay type: functional; parameters: scale not given: the % may be the effect or the level left; conditions: time 50 min; in short: as §1
smiles,measurement,setting,value
CNC1CN(c2nc3ncc(Br)cc3n3nnnc23)C1,IC50,[1],27 nM
same,Activity,[2],Active
same,Activity,[3],Active
same,Activity,[4],Active
same,Activity,[5],Dose-dependent effect
same,inhibition,[6],14%
same,Activity,[7],inactive
same,Activity,[8],inactive
same,Tmax,[9],30 min
same,Activity,[10],<=50%
